Experiment [1] concerns the target T1, Calcitonin receptor (Homo sapiens, UniProt P30988).
T1 sequence (P30988 whole entry): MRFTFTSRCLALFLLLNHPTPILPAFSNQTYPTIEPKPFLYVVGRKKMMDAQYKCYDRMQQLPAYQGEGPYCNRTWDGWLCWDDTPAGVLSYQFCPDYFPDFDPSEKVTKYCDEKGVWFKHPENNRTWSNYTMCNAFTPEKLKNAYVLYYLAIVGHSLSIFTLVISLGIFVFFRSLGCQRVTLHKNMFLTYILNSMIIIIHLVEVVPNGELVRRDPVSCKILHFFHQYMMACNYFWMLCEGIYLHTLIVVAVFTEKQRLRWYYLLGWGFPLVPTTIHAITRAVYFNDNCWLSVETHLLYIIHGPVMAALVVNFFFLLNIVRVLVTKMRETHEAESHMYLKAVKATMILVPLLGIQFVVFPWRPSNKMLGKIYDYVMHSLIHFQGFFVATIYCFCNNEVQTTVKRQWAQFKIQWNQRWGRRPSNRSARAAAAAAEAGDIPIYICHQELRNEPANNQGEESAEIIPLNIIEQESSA
In words: Inhibition of [125I]-salmon calcitonin (sCT) binding to human calcitonin receptor I1 expressed in HEK293 cells. The experiment is classed as cell-based. Particulars: hek293.

In experiment [2] the target is T2, Calcitonin receptor (Rattus norvegicus, UniProt P32214).
T2 sequence (P32214 whole entry): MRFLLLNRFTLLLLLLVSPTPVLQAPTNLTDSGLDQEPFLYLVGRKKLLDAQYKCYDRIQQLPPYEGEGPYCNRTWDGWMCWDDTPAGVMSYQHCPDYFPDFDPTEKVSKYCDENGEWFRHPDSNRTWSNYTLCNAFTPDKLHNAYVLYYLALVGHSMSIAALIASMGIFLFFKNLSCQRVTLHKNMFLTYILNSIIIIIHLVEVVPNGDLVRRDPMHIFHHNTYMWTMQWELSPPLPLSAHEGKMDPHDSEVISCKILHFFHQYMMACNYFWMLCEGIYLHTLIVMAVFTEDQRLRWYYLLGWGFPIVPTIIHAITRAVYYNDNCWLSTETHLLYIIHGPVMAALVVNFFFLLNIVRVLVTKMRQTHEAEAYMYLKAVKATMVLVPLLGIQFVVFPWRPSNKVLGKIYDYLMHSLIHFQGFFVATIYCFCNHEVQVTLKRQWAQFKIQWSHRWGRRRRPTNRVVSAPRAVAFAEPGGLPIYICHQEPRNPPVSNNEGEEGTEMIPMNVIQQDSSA
As to the kind of experiment: Displacement of [125I]-salmon calcitonin (sCT) from calcitonin receptor of rat brain. A digest of the protocol:
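Male Sprague–Dawley rat (250–350 g) brain membranes (~0.63 mg protein/tube) were shaken on ice for 30 min with 10 pM final [125I-Tyr22]sCT and competitor in 50 mM Tris-HCl pH 7.4 with 34 μM bacitracin. Tubes were centrifuged and the pellets washed, SDS-solubilized and scintillation counted. Nonspecific binding was taken with 1 μM sCT. IC50 came from probit analysis, and relative affinity set sCT = 100%.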

Molecules are shown by their SMILES. Positions of bridges follow the written chain, without caps; N, C: chain ends. Non-standard residues stand in square brackets, D forms with d. Residues, ends and D or L forms follow the SMILES beside them. Nle = CCCC[C@H](N)C(=O)O; Orn = NCCC[C@H](N)C(=O)O

As a reminder, the Ki is a measure of affinity in units of concentration, obtained from inhibition or displacement. By IC50 is commonly meant the point on the concentration scale where inhibition reaches its midpoint. Take `CC(C)C[C@H](NC(=O)[C@H](CCCCN)NC(=O)CNC(=O)[C@H](CC(C)C)NC(=O)[C@@H](NC(=O)[C@H](CS)NC(=O)[C@@H](NC(=O)[C@H](CO)NC(=O)[C@H](CC(C)C)NC(=O)[C@H](CC(N)=O)NC(=O)[C@H](CO)NC(=O)[C@@H](N)CS)[C@@H](C)O)C(C)C)C(=O)N[C@@H](CO)C(=O)N[C@@H](CCC(N)=O)C(=O)N[C@@H](CCC(=O)O)C(=O)N[C@@H](CC(C)C)C(=O)N[C@H]1CC(=O)NCCC[C@@H](C(=O)N[C@@H](Cc2ccc(O)cc2)C(=O)N2CCC[C@H]2C(=O)N[C@@H](CCCN=C(N)N)C(=O)N[C@H](C(=O)N[C@@H](CC(N)=O)C(=O)N[C@H](C(=O)NCC(=O)N[C@@H](CO)C(=O)NCC(=O)N[C@H](C(=O)N2CCC[C@H]2C(N)=O)[C@@H](C)O)[C@@H](C)O)[C@@H](C)O)NC(=O)[C@H](Cc2c[nH]cn2)NC(=O)[C@H](CC(C)C)NC(=O)[C@H](CCCCN)NC1=O` (H-CSNLSTCVLGKLSQELDKLH[Orn]YPRTNTGSGTP-NH2; lactam 17-21): the Ki in experiment [1] came to 0.069 nM. The IC50 in experiment [2] is 0.249 nM.

As to `CCCC[C@H](NC(=O)[C@H](Cc1c[nH]cn1)NC(=O)[C@H](CC(C)C)NC(=O)[C@H](CCCCN)NC(=O)[C@H](CC(N)=O)NC(=O)[C@H](CC(C)C)NC(=O)[C@H](CCC(=O)O)NC(=O)[C@H](CCC(N)=O)NC(=O)[C@H](CO)NC(=O)[C@H](CC(C)C)NC(=O)[C@H](CCCCN)NC(=O)CNC(=O)[C@H](CC(C)C)NC(=O)[C@@H](NC(=O)[C@@H]1CSSC[C@H](N)C(=O)N[C@@H](CO)C(=O)N[C@@H](CC(N)=O)C(=O)N[C@@H](CC(C)C)C(=O)N[C@@H](CO)C(=O)N[C@@H]([C@@H](C)O)C(=O)N1)C(C)C)C(=O)N[C@@H](Cc1ccc(O)cc1)C(=O)N1CCC[C@H]1C(=O)N[C@@H](CCCN=C(N)N)C(=O)N[C@H](C(=O)N[C@@H](CC(N)=O)C(=O)N[C@H](C(=O)NCC(=O)N[C@@H](CO)C(=O)NCC(=O)N[C@H](C(=O)N1CCC[C@H]1C(N)=O)[C@@H](C)O)[C@@H](C)O)[C@@H](C)O` (H-CSNLSTCVLGKLSQELNKLH[Nle]YPRTNTGSGTP-NH2; disulfide 1-7), the Ki in experiment [1] came to 0.069 nM. The half-maximal inhibitory concentration (IC50) in experiment [2] is 0.408 nM.

In the case of `CC[C@H](C)[C@H](NC(=O)[C@H](C)NC(=O)[C@@H](NC(=O)[C@H](CCC(N)=O)NC(=O)[C@@H]1CCCN1C(=O)[C@H](Cc1ccccc1)NC(=O)[C@@H]1CCCNC(=O)C[C@H](NC(=O)[C@H](Cc2ccccc2)NC(=O)[C@H](CC(=O)O)NC(=O)[C@H](CCC(N)=O)NC(=O)[C@@H](NC(=O)[C@H](Cc2ccc(O)cc2)NC(=O)[C@@H](NC(=O)CNC(=O)[C@H](CC(C)C)NC(=O)[C@H](CCSC)NC(=O)[C@H](CS)NC(=O)[C@@H](NC(=O)[C@H](CO)NC(=O)[C@H](CC(C)C)NC(=O)[C@H](CC(N)=O)NC(=O)CNC(=O)[C@@H](N)CS)[C@@H](C)O)[C@@H](C)O)[C@@H](C)O)C(=O)N[C@@H](CCCCN)C(=O)N[C@@H](Cc2ccccc2)C(=O)N[C@@H](Cc2c[nH]cn2)C(=O)N1)[C@@H](C)O)C(=O)NCC(=O)N[C@H](C(=O)NCC(=O)N[C@@H](C)C(=O)N1CCC[C@H]1C(N)=O)C(C)C` (H-CGNLSTCMLGTYTQDFDKFH[Orn]FPQTAIGVGAP-NH2; lactam 17-21), in experiment [2], the IC50 stood at 173 nM.

`CC[C@H](C)[C@H](NC(=O)[C@H](C)NC(=O)[C@@H](NC(=O)[C@H](CCC(N)=O)NC(=O)[C@@H]1CCCN1C(=O)[C@H](Cc1ccccc1)NC(=O)[C@@H](NC(=O)[C@H](Cc1c[nH]cn1)NC(=O)[C@H](Cc1ccccc1)NC(=O)[C@H](CCCCN)NC(=O)[C@H](CC(N)=O)NC(=O)[C@H](Cc1ccccc1)NC(=O)[C@H](CC(=O)O)NC(=O)[C@H](CCC(N)=O)NC(=O)[C@@H](NC(=O)[C@H](Cc1ccc(O)cc1)NC(=O)[C@@H](NC(=O)CNC(=O)[C@H](CC(C)C)NC(=O)[C@H](CCSC)NC(=O)[C@@H]1CSSC[C@H](N)C(=O)NCC(=O)N[C@@H](CC(N)=O)C(=O)N[C@@H](CC(C)C)C(=O)N[C@@H](CO)C(=O)N[C@@H]([C@@H](C)O)C(=O)N1)[C@@H](C)O)[C@@H](C)O)[C@@H](C)O)[C@@H](C)O)C(=O)NCC(=O)N[C@H](C(=O)NCC(=O)N[C@@H](C)C(=O)N1CCC[C@H]1C(N)=O)C(C)C`: the concentration for half-maximal inhibition (IC50) in experiment [2] worked out at 2450 nM.

These data come from ChEMBL document CHEMBL1135734, “Side-chain lactam-bridge conformational constraints differentiate the activities of salmon and human calcitonins and reveal a new design concept for potent calcitonin analogues” (J Med Chem, 2002).
